According to ChEMBL document CHEMBL1671761, “Preclinical characterization of BI 201335, a C-terminal carboxylic acid inhibitor of the hepatitis C virus NS3-NS4A protease” (Antimicrob Agents Chemother, 2010):

Columns and labels:
[1] = target: Alpha-2A adrenergic receptor (Rattus norvegicus) (UniProt P22909); assay: Inhibition of rat adrenergic receptor Alpha-2 at 10 uM
Huh-7 = assay: Cytotoxicity activity against human HuH7 cells by MTT assay; format: functional
Summary of the method: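 MTT assay in proliferating Huh-7 cells exposed 72 h to serial inhibitor dilutions; formazan read at 570 nm. CC50 taken from percent inhibition.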

Hepatitis C virus = assay: Antiviral activity against HCV 2a infected in Huh7 cells assessed as inhibition of viral replication after 72 hrs by RT-PCR; format: functional, organism-based, Hepacivirus hominis; details: genotype 2a, Huh-7, 72 h
Summary of the method: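 Infectious JFH1 virus (cell culture-adapted, core K74T and NS5A C2441S) was produced by transfecting transcribed RNA into Huh-7.5 cells. Huh-7.5 cells (1×10^4/well, seeded 24 h before) were infected with virus plus a nine-concentration compound series in 0.5% DMSO for 72 h. HCV RNA was quantified by real-time RT-PCR. Mean ± SD, ≥3 experiments.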

[2] = Mean retention time in monkey at 5 mg/kg, po; format: ADME, organism-based, Macaca mulatta; design: dose 5 mg/kg, route oral; details: rhesus monkey, in vivo
Summary of the method: (§1)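 Fasted male rhesus monkeys (3.0-4.8 kg) given a single oral dose in 0.5% Methocel/0.3% Tween 80. Plasma taken by solid-phase extraction and measured by LC-MS/MS at m/z 869.3 (LOQ 10 nM). Noncompartmental analysis. Mean ± SE for three males.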

[3] = Cmax in Sprague-Dawley rat at 5 mg/kg, po; format: ADME, organism-based, Sparague-Dawley; design: dose 5 mg/kg, route oral; details: in vivo
Summary of the method: (§2)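 Single oral dose of 5 mg/kg in 0.5% Methocel with 0.3% Tween 80 (10 ml/kg) to fasted male animals: Sprague-Dawley rats (275-300 g, overnight fast with 10% dextrose water), rhesus monkeys, beagle dogs. Rat blood from cannulated carotid at 0-8 h, pooled from 3 rats per time point; monkey/dog n=3. Plasma solid-phase extracted, LC-MS/MS at m/z 869.3; noncompartmental analysis.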

[4] = Tmax in monkey at 5 mg/kg, po; format: ADME, organism-based, Macaca mulatta; design: dose 5 mg/kg, route oral; details: rhesus monkey, in vivo; summary of the method: as §1
[5] = AUC in rat at 5 mg/kg, po; format: ADME, organism-based; design: dose 5 mg/kg, route oral; details: plasma; summary of the method: as §2
[6] = AUC (0 to infinity) in dog at 5 mg/kg, po; format: ADME, organism-based, Canis lupus familiaris; design: time infinity, dose 5 mg/kg, route oral; details: plasma; summary of the method: as §2
[7] = target: Calpain-1 catalytic subunit (Homo sapiens) (UniProt P07384); assay: Inhibition of human calpain-1 at 10 uM
Caspase-2 (Homo sapiens) = Caspase-2 (Homo sapiens) (UniProt P42575); assay: Inhibition of human caspase-2 at 10 uM
[8] = target: Tissue-type plasminogen activator (Homo sapiens) (UniProt P00750); assay: Inhibition of human tPA at 10 uM
[9] = target: Plasminogen (Homo sapiens) (UniProt P00747); assay: Inhibition of human plasmin at 10 uM
[10] = target: Neprilysin (Rattus norvegicus) (UniProt P07861); assay: Inhibition of rat neutral endopeptidase at 10 uM
[11] = target: Disintegrin and metalloproteinase domain-containing protein 17 (Homo sapiens) (UniProt P78536); assay: Inhibition of human TACE at 10 uM
[12] = target: Sterol O-acyltransferase 2 (Rattus norvegicus) (UniProt Q7TQM4); assay: Inhibition of rat hapatic, acyl coA cholesterol acetyltransferase at 10 uM
[13] = target: Sodium-dependent noradrenaline transporter (Homo sapiens) (UniProt P23975); assay: Inhibition of human norepinephrine transporter at 10 uM
[14] = target: D(1A) dopamine receptor (Homo sapiens) (UniProt P21728); assay: Inhibition of human dopamine receptor 1 at 10 uM
Rattus norvegicus = organism: Rattus norvegicus; assay: Inhibition of rat potassium channel-A at 10 uM
[15] = target: Thromboxane A2 receptor (Homo sapiens) (UniProt P21731); assay: Inhibition of human Thromboxane A2 receptor at 10 uM
[16] = target: 5-hydroxytryptamine receptor 4 (Cavia porcellus) (UniProt O70528); assay: Inhibition of guinea pig 5-HT4 receptor at 10 uM
[17] = target: 5-hydroxytryptamine receptor 6 (Homo sapiens) (UniProt P50406); assay: Inhibition of human 5-HT6 receptor at 10 uM
[18] = target: 5-hydroxytryptamine receptor 7 (Homo sapiens) (UniProt P34969); assay: Inhibition of human 5-HT7 receptor at 10 uM
[19] = target: Neprilysin (Homo sapiens) (UniProt P08473); assay: Inhibition of human neutral endopeptidase from HUV-EC-C cells at 10 uM by fluorimetry
Neprilysin (Homo sapiens), sequence (P08473 whole entry): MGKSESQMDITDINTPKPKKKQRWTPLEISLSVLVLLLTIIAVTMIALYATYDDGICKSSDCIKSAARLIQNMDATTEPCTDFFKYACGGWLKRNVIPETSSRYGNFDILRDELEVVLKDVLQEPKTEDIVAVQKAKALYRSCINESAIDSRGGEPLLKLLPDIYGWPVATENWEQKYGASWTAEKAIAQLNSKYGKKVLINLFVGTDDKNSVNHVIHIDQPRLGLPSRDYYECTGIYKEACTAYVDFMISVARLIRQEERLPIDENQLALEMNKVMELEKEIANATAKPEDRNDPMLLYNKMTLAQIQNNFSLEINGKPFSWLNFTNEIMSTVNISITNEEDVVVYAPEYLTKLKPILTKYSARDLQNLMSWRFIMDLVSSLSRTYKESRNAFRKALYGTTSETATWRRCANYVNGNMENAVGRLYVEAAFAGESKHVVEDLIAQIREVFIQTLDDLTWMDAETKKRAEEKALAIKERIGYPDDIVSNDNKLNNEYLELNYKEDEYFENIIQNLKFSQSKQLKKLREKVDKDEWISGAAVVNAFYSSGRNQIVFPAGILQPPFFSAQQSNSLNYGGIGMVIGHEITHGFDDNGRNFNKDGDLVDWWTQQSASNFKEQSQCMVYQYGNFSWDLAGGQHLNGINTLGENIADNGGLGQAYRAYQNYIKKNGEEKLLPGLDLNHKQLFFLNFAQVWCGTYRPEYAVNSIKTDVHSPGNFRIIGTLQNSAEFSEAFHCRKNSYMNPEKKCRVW

Alpha-2A adrenergic receptor (Rattus norvegicus), sequence (P22909 whole entry): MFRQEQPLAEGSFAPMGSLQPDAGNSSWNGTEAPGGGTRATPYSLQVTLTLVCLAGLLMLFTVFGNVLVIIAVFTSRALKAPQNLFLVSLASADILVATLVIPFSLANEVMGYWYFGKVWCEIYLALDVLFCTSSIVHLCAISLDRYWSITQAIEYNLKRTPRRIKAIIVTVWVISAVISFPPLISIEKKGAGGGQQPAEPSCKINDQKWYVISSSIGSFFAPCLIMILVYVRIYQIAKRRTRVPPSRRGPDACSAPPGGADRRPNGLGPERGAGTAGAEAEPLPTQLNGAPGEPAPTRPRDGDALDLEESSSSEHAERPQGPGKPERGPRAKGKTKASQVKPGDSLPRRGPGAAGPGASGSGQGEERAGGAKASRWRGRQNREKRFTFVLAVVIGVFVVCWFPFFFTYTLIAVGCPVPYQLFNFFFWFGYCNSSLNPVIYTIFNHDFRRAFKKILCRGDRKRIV
5-hydroxytryptamine receptor 6 (Homo sapiens), sequence (P50406 whole entry): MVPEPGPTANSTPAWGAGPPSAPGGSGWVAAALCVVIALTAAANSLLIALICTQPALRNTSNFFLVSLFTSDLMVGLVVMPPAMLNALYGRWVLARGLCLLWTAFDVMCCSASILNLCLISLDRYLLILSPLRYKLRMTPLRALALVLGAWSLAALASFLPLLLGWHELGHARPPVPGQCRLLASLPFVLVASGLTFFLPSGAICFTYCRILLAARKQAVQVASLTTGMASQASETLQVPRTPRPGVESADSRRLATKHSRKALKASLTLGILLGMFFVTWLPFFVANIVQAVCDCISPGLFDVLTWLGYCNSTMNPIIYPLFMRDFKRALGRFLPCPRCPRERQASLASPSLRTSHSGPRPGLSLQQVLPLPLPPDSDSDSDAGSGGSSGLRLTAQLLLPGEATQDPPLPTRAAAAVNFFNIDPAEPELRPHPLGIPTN
5-hydroxytryptamine receptor 7 (Homo sapiens), sequence (P34969 whole entry): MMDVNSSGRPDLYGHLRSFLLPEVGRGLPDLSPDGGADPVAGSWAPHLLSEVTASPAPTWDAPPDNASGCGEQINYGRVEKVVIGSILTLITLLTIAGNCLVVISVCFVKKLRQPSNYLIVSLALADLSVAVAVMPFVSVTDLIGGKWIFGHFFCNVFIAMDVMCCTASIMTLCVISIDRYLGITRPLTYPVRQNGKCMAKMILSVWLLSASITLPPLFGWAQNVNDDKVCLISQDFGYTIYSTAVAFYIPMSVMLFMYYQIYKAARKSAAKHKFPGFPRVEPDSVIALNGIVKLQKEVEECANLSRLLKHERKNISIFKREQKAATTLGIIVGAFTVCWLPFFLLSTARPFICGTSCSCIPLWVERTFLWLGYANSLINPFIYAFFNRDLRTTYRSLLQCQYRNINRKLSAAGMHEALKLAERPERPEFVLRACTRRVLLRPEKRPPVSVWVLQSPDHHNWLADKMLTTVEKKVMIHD
Calpain-1 catalytic subunit (Homo sapiens), sequence (P07384 whole entry): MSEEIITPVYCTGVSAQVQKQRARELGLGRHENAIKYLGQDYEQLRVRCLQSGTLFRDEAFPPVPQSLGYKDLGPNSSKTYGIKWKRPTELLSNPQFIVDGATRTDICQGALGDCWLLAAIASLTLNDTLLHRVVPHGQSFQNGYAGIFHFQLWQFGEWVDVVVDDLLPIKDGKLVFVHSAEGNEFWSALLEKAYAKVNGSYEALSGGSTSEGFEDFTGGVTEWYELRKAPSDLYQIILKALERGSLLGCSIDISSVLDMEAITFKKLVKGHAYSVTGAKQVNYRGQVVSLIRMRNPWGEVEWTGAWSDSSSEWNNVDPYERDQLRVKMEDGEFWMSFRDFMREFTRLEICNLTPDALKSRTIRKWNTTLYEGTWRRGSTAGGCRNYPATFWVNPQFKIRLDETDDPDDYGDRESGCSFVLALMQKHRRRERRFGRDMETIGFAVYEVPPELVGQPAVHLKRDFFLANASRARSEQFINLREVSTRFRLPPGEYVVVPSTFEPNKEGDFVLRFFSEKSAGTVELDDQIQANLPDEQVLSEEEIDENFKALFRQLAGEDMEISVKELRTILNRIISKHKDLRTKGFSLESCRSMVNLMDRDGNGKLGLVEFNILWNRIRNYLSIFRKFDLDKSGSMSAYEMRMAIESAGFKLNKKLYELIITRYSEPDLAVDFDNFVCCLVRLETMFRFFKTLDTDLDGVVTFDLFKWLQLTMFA
D(1A) dopamine receptor (Homo sapiens), sequence (P21728 whole entry): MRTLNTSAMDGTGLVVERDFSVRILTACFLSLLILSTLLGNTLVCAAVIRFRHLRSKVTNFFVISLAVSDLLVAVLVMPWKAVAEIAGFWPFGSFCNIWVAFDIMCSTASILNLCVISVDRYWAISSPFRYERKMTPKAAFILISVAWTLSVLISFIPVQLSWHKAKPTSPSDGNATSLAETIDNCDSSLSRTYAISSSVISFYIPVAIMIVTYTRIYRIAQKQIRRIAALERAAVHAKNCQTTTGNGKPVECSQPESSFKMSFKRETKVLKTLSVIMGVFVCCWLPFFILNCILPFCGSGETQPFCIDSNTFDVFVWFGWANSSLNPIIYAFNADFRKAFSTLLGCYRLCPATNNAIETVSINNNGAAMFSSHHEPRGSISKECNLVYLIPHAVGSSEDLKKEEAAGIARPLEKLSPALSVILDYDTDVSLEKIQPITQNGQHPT
Sterol O-acyltransferase 2 (Rattus norvegicus), sequence (Q7TQM4 whole entry): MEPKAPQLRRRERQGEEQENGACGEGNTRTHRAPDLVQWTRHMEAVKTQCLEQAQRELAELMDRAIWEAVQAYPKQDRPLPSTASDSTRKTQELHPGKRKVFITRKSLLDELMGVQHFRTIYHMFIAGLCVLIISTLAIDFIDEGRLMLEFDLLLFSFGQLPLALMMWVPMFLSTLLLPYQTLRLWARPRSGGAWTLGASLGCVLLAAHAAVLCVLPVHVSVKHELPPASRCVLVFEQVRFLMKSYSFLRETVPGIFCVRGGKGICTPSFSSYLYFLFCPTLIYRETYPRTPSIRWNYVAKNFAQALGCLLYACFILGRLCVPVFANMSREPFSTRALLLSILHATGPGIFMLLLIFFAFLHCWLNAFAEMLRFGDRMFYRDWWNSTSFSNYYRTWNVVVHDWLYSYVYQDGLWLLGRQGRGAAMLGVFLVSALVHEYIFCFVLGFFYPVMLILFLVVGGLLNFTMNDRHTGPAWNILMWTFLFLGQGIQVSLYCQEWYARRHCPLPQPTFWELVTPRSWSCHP
5-hydroxytryptamine receptor 4 (Cavia porcellus), sequence (O70528 whole entry): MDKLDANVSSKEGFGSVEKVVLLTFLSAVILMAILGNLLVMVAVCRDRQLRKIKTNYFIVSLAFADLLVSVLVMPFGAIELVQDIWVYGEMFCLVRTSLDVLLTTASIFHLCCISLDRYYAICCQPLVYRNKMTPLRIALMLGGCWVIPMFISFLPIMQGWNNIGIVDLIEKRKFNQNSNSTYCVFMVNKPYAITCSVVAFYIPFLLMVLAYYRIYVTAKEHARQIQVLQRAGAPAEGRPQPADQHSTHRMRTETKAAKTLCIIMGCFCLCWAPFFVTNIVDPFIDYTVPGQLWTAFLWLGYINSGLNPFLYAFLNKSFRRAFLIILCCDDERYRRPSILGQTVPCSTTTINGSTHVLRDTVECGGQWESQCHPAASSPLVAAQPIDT
Plasminogen (Homo sapiens), sequence (P00747 97-580 limits assumed): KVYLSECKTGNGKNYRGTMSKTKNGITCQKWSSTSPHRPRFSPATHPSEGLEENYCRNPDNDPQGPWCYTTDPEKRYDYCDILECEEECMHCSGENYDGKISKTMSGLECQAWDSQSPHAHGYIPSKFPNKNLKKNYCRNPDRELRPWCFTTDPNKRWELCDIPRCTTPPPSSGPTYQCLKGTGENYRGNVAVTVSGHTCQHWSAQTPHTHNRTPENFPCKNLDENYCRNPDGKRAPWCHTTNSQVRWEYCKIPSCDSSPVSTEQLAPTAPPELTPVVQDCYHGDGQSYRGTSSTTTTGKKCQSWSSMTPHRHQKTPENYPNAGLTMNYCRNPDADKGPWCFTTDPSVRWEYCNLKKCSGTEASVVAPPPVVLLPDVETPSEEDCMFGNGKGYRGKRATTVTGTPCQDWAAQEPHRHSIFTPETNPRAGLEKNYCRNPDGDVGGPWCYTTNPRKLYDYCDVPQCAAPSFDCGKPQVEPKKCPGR
Plasminogen (Homo sapiens), sequence (P00747 581-810 limits assumed): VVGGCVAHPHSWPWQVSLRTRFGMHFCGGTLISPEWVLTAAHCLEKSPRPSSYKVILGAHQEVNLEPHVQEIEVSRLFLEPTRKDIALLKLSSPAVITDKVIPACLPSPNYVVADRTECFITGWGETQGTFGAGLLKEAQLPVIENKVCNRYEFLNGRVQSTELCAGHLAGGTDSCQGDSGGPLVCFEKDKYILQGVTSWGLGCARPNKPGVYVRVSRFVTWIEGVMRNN

For C=C[C@@H]1C[C@]1(NC(=O)[C@@H]1C[C@@H](Oc2cc(-c3csc(NC(=O)C(C)C)n3)nc3c(Br)c(OC)ccc23)CN1C(=O)[C@@H](NC(=O)OC1CCCC1)C(C)(C)C)C(=O)O, the inhibition [1] was 18%, the CC50 (Huh-7) was 30 µM and the EC50 (Hepatitis C virus) was 0.043 µM. For the same compound, the MRT [2] was 2.6 h, the Cmax [3] was 410 nM and the Tmax [4] was 2 h. The AUC [5] was 1.55 µM·h, the AUC(0-inf) [6] was 14 µM·h and the inhibition [7] was 18%. The inhibition (Caspase-2 (Homo sapiens)) was 5%, the inhibition [8] was 2% and the inhibition [9] was 18%. It also gave an inhibition [10] of 11%, an inhibition [11] of 77% and an inhibition [12] of 78%. For the same compound, the inhibition [13] was 20%, the inhibition [14] was 14% and the inhibition (Rattus norvegicus) was 10%. It also gave an inhibition [15] of 47%, an inhibition [16] of 18% and an inhibition [17] of 22%. It also gave an inhibition [18] of 3% and an inhibition [19] of 14%.
